From ChEMBL document CHEMBL2010762, “Synthesis of novel 9-O-N-aryl/aryl-alkyl amino carbonyl methyl substituted berberine analogs and evaluation of DNA binding aspects” (Bioorg Med Chem, 2012) come the findings set out here.

Calls of active or inactive are those of the source. The calls are words filed in the database; no cut-off is given here.

As a reminder, the ΔTm is the shift of the melting midpoint relative to a reference.

Common to all, as to format: nucleic-acid assay
Holding throughout (conditions): Bos taurus

The test system of assay [1] is Nucleic Acid. Nature of the assay: Binding affinity to calf thymus DNA assessed as change in melting temperature by thermal denaturation assay. Summed up:
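CT DNA alone or with alkaloid, 10 mM citrate-phosphate buffer pH 7.0. Absorbance at 260 nm was followed while heating from 20 to 100 °C at 0.5 °C/min in 1 cm quartz cuvettes. ΔTm was taken at saturation.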

Assay [2] has as its system Nucleic Acid. As to the kind of experiment: Binding affinity to calf thymus DNA assessed as fluorescence quenching by fluorescence spectroscopy analysis. Summed up: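 Ferrocyanide quenching of alkaloid fluorescence, free and bound to CT DNA, at constant P/D (base pair/alkaloid). KCl and K4[Fe(CN)6] solutions were mixed in different ratios at fixed total ionic strength in 10 mM CP buffer pH 7.0. Intensity was read against rising ferrocyanide. Stern–Volmer quenching constant (Ksv). At least four measurements were averaged per set.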

For assay [3], the system named is Nucleic Acid. As to the kind of experiment: Binding affinity to calf thymus DNA in citrate-phosphate buffer at pH 7 assessed as change in viscosity by hydrodynamic method. Summed up: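 Relative viscosity of CT DNA in 10 mM CP buffer pH 7.0 at 20 °C with increasing alkaloid (varying D/P), mixed by slow nitrogen bubbling. Flow times were measured in triplicate to 0.01 s. Contour length increase (L/Lo) was plotted against r.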

For assay [4], the system named is Nucleic Acid. Nature of the assay: Binding affinity to calf thymus DNA in citrate-phosphate buffer at pH 7 by circular dichroism spectral analysis. Summed up: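 CD spectra of CT DNA titrated with increasing alkaloid in 10 mM CP buffer pH 7.0 at 20 °C. Output is molar ellipticity, [θ] = [θ]obs/10lC.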
(Circular dichroism is widely used to follow secondary structure.)

`COc1ccc2cc3[n+](cc2c1OCC(=O)NCc1ccccc1)CCc1cc2c(cc1-3)OCO2.[Cl-]`: the ΔTm with Nucleic Acid [1] was 14 °C. Also, in the assay with Nucleic Acid [2], the KSV was 48 M⁻¹. In the assay on Nucleic Acid [3], the outcome was Active.
The like results for `COc1ccc2cc3[n+](cc2c1OCC(=O)NCCc1ccccc1)CCc1cc2c(cc1-3)OCO2.[Cl-]` were, in that order, 12 °C, 37 M⁻¹ and “Active”.
With `COc1ccc2cc3[n+](cc2c1OCC(=O)Nc1ccccc1)CCc1cc2c(cc1-3)OCO2.[Cl-]`, the ΔTm with Nucleic Acid [1] stood at 15.5 °C. Further, the result in the assay on Nucleic Acid [4] and with Nucleic Acid [3] was Active. Besides, the KSV in the assay on Nucleic Acid [2] stood at 57 M⁻¹.
As to `COc1ccc2cc3[n+](cc2c1OC)CCc1cc2c(cc1-3)OCO2.[Cl-]` [BERBERINE CHLORIDE], in the assay with Nucleic Acid [1], the ΔTm worked out at 9 °C. Besides, the result in the assay with Nucleic Acid [4] and in the assay on Nucleic Acid [3] was Active. The KSV with Nucleic Acid [2] was found to be 90 M⁻¹.
